Measured values published in ChEMBL document CHEMBL3124900, “Discovery and early clinical evaluation of BMS-605339, a potent and orally efficacious tripeptidic acylsulfonamide NS3 protease inhibitor for the treatment of hepatitis C virus infection” (J Med Chem, 2014).

Experiments:
[1] = Inhibition of Hepatitis C virus genotype 1a H77 recombinant NS3/4A protease expressed in Escherichia coli BL21 (DE3) cell using Ac-Asp-Glu-Asp(EDANS)-Glu-Glu-Abu[C(O)-O]-Ala-Ser-Lys(DABCYL)-NH2 as substrate by FRET assay; set-up: species or system Hepatitis C virus (isolate H77)
[2] = tested on: Hepatitis C virus; assay: Antiviral activity against Hepatitis C virus genotype 1b Con1 after 4 days by cell-based replicon assay; format: functional, organism-based, Hepacivirus hominis; settings: isolate Con1, 96 h
[3] = Cytotoxicity against human HuH7 cells; format: cell-based; settings: Huh-7 cells
[4] = AUC in intraduodenally dosed Sprague-Dawley rat plasma measured over 4 hrs by LC/MS/MS analysis; format: ADME, organism-based; set-up: time < 4 hr, route intraduodenal; settings: Sprague-Dawley, plasma
In short: (§1)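 Abbreviated rat screen: surgically prepared rats were dosed intraduodenally. Plasma was sampled over 4 h, and liver was collected at the 4 h end point. Plasma was precipitated with two volumes of ACN plus internal standard. Liver was weighed and homogenized in 2 volumes of 20% Hanks buffered salt solution/80% ACN. Both were quantified by LC/MS/MS.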

[5] = tested on: Liver; assay: Drug uptake in intraduodenally dosed Sprague-Dawley rat liver measured per gm of tissue over 4 hrs by LC/MS/MS analysis; format: ADME, organism-based; settings: in vivo, other; in short: as §1

SMILES | IC50 [1] [nM] | EC50 [2] [nM] | CC50 [3] [nM] | AUC at 4 h [4] [µM·h] | Drug uptake [5] [ng]
COc1ccc2c(O[C@@H]3C[C@@H](C(=O)NC4(C(=O)NS(=O)(=O)C5CC5)CC4)N(C(=O)[C@@H](NC(=O)OC(C)(C)C)C(C)(C)C)C3)cc(-c3ccccc3)nc2c1 | 12 | 437 |  |  | 
C=C[C@@H]1C[C@]1(NC(=O)[C@@H]1C[C@@H](Oc2nccc3cc(F)ccc23)CN1C(=O)[C@@H](NC(=O)OC(C)(C)C)C(C)(C)C)C(=O)NS(=O)(=O)C1CC1 | 87 | 117 | > 100000 | 1.46 | 69560
C=C[C@@H]1C[C@]1(NC(=O)[C@@H]1C[C@@H](Oc2nccc3c(F)cccc23)CN1C(=O)[C@@H](NC(=O)OC(C)(C)C)C(C)(C)C)C(=O)NS(=O)(=O)C1CC1 | 55 | 94 | > 100000 |  | 
C=C[C@@H]1C[C@]1(NC(=O)[C@@H]1C[C@@H](Oc2cc(-c3ccccc3)nc3cc(OC)ccc23)CN1C(=O)[C@@H](NC(=O)OC(C)(C)C)C(C)(C)C)C(=O)NS(=O)(=O)C1CCCCC1 | 149 | 210 |  |  | 
C=C[C@@H]1C[C@]1(NC(=O)[C@@H]1C[C@@H](Oc2nccc3cc(O)ccc23)CN1C(=O)[C@@H](NC(=O)OC(C)(C)C)C(C)(C)C)C(=O)NS(=O)(=O)C1CC1 | 3 | 67 | > 100000 |  | 
C=C[C@@H]1C[C@]1(NC(=O)[C@@H]1C[C@@H](Oc2nccc3cccc(C)c23)CN1C(=O)[C@@H](NC(=O)OC(C)(C)C)C(C)(C)C)C(=O)NS(=O)(=O)C1CC1 | 149 | 500 | > 100000 |  | 
C=C[C@@H]1C[C@]1(NC(=O)[C@@H]1C[C@@H](Oc2ccc3ccccc3n2)CN1C(=O)[C@@H](NC(=O)OC(C)(C)C)C(C)(C)C)C(=O)NS(=O)(=O)C1CC1 | 23 | 268 |  | 0.279 | 52094
C=C[C@@H]1C[C@]1(NC(=O)[C@@H]1C[C@@H](Oc2ccncc2)CN1C(=O)[C@@H](NC(=O)OC(C)(C)C)C(C)(C)C)C(=O)NS(=O)(=O)C1CC1 | 84 | 25000 |  |  | 
C=C[C@@H]1C[C@]1(NC(=O)[C@@H]1C[C@@H](Oc2nccc3ccc(C)cc23)CN1C(=O)[C@@H](NC(=O)OC(C)(C)C)C(C)(C)C)C(=O)NS(=O)(=O)C1CC1 | 7 | 100 | 86000 |  | 
C=C[C@@H]1C[C@]1(NC(=O)[C@@H]1C[C@@H](Oc2nccc3cc(OCC)ccc23)CN1C(=O)[C@@H](NC(=O)OC(C)(C)C)C(C)(C)C)C(=O)NS(=O)(=O)C1CC1 | 3 | 12 | 74000 | 1.83 | 14630
C=C[C@@H]1C[C@]1(NC(=O)[C@@H]1C[C@@H](Oc2nccc3cc(C)ccc23)CN1C(=O)[C@@H](NC(=O)OC(C)(C)C)C(C)(C)C)C(=O)NS(=O)(=O)C1CC1 | 4 | 100 | 92000 |  | 
C=C[C@@H]1C[C@]1(NC(=O)[C@@H]1C[C@@H](Oc2cc(-c3ccccc3)nc3cc(OC)ccc23)CN1C(=O)[C@@H](NC(=O)OC(C)(C)C)C(C)(C)C)C(=O)NS(C)(=O)=O | 36 | 600 |  |  | 
C=C[C@@H]1C[C@]1(NC(=O)[C@@H]1C[C@@H](Oc2cc(-c3ccccc3)nc3cc(OC)ccc23)CN1C(=O)CNC(=O)OC(C)(C)C)C(=O)NS(=O)(=O)C1CC1 | 16 | 893 |  |  | 
C=C[C@@H]1C[C@]1(NC(=O)[C@@H]1C[C@@H](Oc2nccc3c(N4CCOCC4)cccc23)CN1C(=O)[C@@H](NC(=O)OC(C)(C)C)C(C)(C)C)C(=O)NS(=O)(=O)C1CC1 | 96 | 966 | > 100000 |  | 
C=C[C@@H]1C[C@]1(NC(=O)[C@@H]1C[C@@H](Oc2cncc3cc(OC)ccc23)CN1C(=O)[C@@H](NC(=O)OC(C)(C)C)C(C)(C)C)C(=O)NS(=O)(=O)C1CC1 | 2 | 42 | > 100000 | 0.38 | 1205
C=C[C@@H]1C[C@]1(NC(=O)[C@@H]1C[C@@H](Oc2nccc3cc(C#N)ccc23)CN1C(=O)[C@@H](NC(=O)OC(C)(C)C)C(C)(C)C)C(=O)NS(=O)(=O)C1CC1 | 4 | 586 | > 100000 |  | 
C=C[C@@H]1C[C@]1(NC(=O)[C@@H]1C[C@@H](Oc2nc(-c3ccccc3)cc3ccccc23)CN1C(=O)[C@@H](NC(=O)OC(C)(C)C)C(C)(C)C)C(=O)NS(=O)(=O)C1CC1 | 3 | 9 | 12000 |  | 
C=C[C@@H]1C[C@]1(NC(=O)[C@@H]1C[C@@H](Oc2cc(-c3ccccc3)nc3cc(OC)ccc23)CN1C(=O)[C@@H](NC(=O)OC)C(C)(C)C)C(=O)NS(=O)(=O)C1CC1 | 1 | 32 |  | 0.009 | 156

SMILES | IC50 [1] [nM] | EC50 [2] [nM] | CC50 [3] [nM] | AUC at 4 h [4] [µM·h] | Drug uptake [5] [ng]
C=C[C@@H]1C[C@]1(NC(=O)[C@@H]1C[C@@H](Oc2ncc(C)c3ccccc23)CN1C(=O)[C@@H](NC(=O)OC(C)(C)C)C(C)(C)C)C(=O)NS(=O)(=O)C1CC1 | 1 | 50 | 71000 | 0.2 | 97240
C=C[C@@H]1C[C@]1(NC(=O)[C@@H]1C[C@H](Oc2nccc3cc(OC)ccc23)CN1C(=O)[C@@H](NC(=O)OC(C)(C)C)C(C)(C)C)C(=O)NS(=O)(=O)C1CC1 | 5000 |  |  | 0.25 | 3058
C=C[C@@H]1C[C@]1(NC(=O)[C@@H]1C[C@@H](Oc2ccnc(-c3ccccc3)c2)CN1C(=O)[C@@H](NC(=O)OC(C)(C)C)C(C)(C)C)C(=O)NS(=O)(=O)C1CC1 | 10 | 267 |  |  | 319
C=C[C@@H]1C[C@]1(NC(=O)[C@@H]1C[C@@H](Oc2cc(-c3ccccc3)nc3cc(OC)ccc23)CN1C(=O)[C@@H](N)C(C)(C)C)C(=O)NS(=O)(=O)C1CC1 | 30 | 860 |  |  | 
C=C[C@@H]1C[C@]1(NC(=O)[C@@H]1C[C@@H](Oc2cc(-c3ccccc3)nc3cc(OC)ccc23)CN1C(=O)[C@@H](NC(=O)OC(C)(C)C)C(C)(C)C)C(=O)NS(=O)(=O)c1ccccc1 | 8 | 20 |  |  | 
C=C[C@@H]1C[C@]1(NC(=O)[C@@H]1C[C@@H](Oc2ncnc3cc(OC)ccc23)CN1C(=O)[C@@H](NC(=O)OC(C)(C)C)C(C)(C)C)C(=O)NS(=O)(=O)C1CC1 | 2 | 18 | > 100000 | 0.11 | 2319
C=C[C@@H]1C[C@]1(NC(=O)[C@@H]1C[C@@H](Oc2nccc3cc(C(C)(C)C)ccc23)CN1C(=O)[C@@H](NC(=O)OC(C)(C)C)C(C)(C)C)C(=O)NS(=O)(=O)C1CC1 | 31 | 209 | 15000 |  | 
C=C[C@@H]1C[C@]1(NC(=O)[C@@H]1C[C@@H](Oc2ccnc3cc(OC)ccc23)CN1C(=O)[C@@H](NC(=O)OC(C)(C)C)C(C)(C)C)C(=O)NS(=O)(=O)C1CC1 | 5 | 26 |  | 0.015 | 620
C=C[C@@H]1C[C@]1(NC(=O)[C@@H]1C[C@@H](Oc2cc(-c3ccccc3)nc3cc(OC)ccc23)CN1C(=O)[C@@H](NC(=O)OC(C)(C)C)C(C)(C)C)C(=O)NS(=O)(=O)C1CCC1 | 7 | 29 |  |  | 
C=C[C@@H]1C[C@]1(NC(=O)[C@@H]1C[C@@H](Oc2cc(-c3ccccc3)nc3cc(OC)ccc23)CN1C(=O)[C@@H](NC(=O)OC(C)(C)C)C(C)(C)C)C(=O)NS(=O)(=O)C(C)C | 19 | 97 |  |  | 
C=C[C@@H]1C[C@]1(NC(=O)[C@@H]1C[C@@H](Oc2nccc3cc(N4CCOCC4)ccc23)CN1C(=O)[C@@H](NC(=O)OC(C)(C)C)C(C)(C)C)C(=O)NS(=O)(=O)C1CC1 | 3 | 26 | > 100000 | 0.46 | 1018
C=C[C@@H]1C[C@]1(NC(=O)[C@@H]1C[C@@H](Oc2nccc3c(C)cccc23)CN1C(=O)[C@@H](NC(=O)OC(C)(C)C)C(C)(C)C)C(=O)NS(=O)(=O)C1CC1 | 5 | 40 | 89000 | 6.36 | 160300
C=C[C@@H]1C[C@]1(NC(=O)[C@@H]1C[C@@H](Oc2ncc(Cl)c3ccccc23)CN1C(=O)[C@@H](NC(=O)OC(C)(C)C)C(C)(C)C)C(=O)NS(=O)(=O)C1CC1 | 8 | 41 | 45000 |  | 
C=C[C@@H]1C[C@]1(NC(=O)[C@@H]1C[C@@H](Oc2nccc3cc(-n4cccn4)ccc23)CN1C(=O)[C@@H](NC(=O)OC(C)(C)C)C(C)(C)C)C(=O)NS(=O)(=O)C1CC1 | 4 | 64 | 94000 |  | 
C=C[C@@H]1C[C@]1(NC(=O)[C@@H]1C[C@@H](Oc2cc(-c3ccccc3)nc3cc(OC)ccc23)CN1C(=O)[C@@H](NC(=O)OC(C)(C)C)C(C)(C)C)C(=O)NS(=O)(=O)C1CCCC1 | 71 | 170 |  |  | 
C=C[C@@H]1C[C@]1(NC(=O)[C@@H]1C[C@@H](Oc2cc(-c3ccccc3)nc3cc(OC)ccc23)CN1C(=O)[C@@H](NC(=O)OC(C)(C)C)C(C)(C)C)C(=O)NS(=O)(=O)CC | 6 | 133 |  |  | 
C=C[C@@H]1C[C@]1(NC(=O)[C@@H]1C[C@@H](Oc2nccc3cc(C(=O)N(C)C)ccc23)CN1C(=O)[C@@H](NC(=O)OC(C)(C)C)C(C)(C)C)C(=O)NS(=O)(=O)C1CC1 | 476 | 11000 | > 100000 |  | 
C=C[C@@H]1C[C@]1(NC(=O)[C@@H]1C[C@@H](Oc2nccc3cc(Cl)ccc23)CN1C(=O)[C@@H](NC(=O)OC(C)(C)C)C(C)(C)C)C(=O)NS(=O)(=O)C1CC1 | 36 | 833 | 44000 |  | 
